These results are taken from ChEMBL document CHEMBL2331249, “Cytotoxicity of lapachol, β-lapachone and related synthetic 1,4-naphthoquinones against oesophageal cancer cells” (Eur J Med Chem, 2013).

Structures are written as SMILES. pIC50: −log10 of the molar value. Activity calls are given as the source filed them. The rule behind the calls is not given here.

Data set [1] in a line: Ratio of cisplatin IC50 to compound IC50 for human WHCO1 cells after 24 hrs by MTT assay. Format: functional.
Data set [2] can be described thus: Cytotoxicity against human WHCO1 cells after 24 hrs by MTT assay. Format: functional, cell-based. To be noted: WHCO1, 24 h.
Data set [3] has as its system WHCO1. Briefly: Induction of apoptosis in human WHCO1 cells assessed as increase in c-jun level after 6 to 24 hrs by MTT assay. Format: functional, cell-based. To be noted: in the assay text read “by Western blot analysis” for “by MTT assay”. The method, boiled down: (§1)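 Western blot of WHCO1 cells given varying concentrations for 6, 24 and 48 h, protein extracted at each time point. PARP cleavage to […] 85 kDa fragments taken as the apoptosis marker; c-Jun levels probed on the same blots.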
A general note: Formazan colour is commonly taken as a measure of viable cells.

Data set [4] is described as follows: Cytotoxicity against human WHCO1 cells after 48 hrs by MTT assay. Particulars: WHCO1, 48 h.
For data set [5], the system named is WHCO1. Briefly: Induction of apoptosis in human WHCO1 cells assessed as PARP cleavage at 5 to 10 uM after 6 to 48 hrs by MTT assay. Format: functional, cell-based. Particulars: in the assay text read “by Western blot analysis” for “by MTT assay”. The method, boiled down:
as §1

For data set [6], the system named is WHCO1. Briefly: Induction of apoptosis in human WHCO1 cells assessed as PARP cleavage at 20 uM after 6 to 48 hrs by MTT assay. To be noted: in the assay text read “by Western blot analysis” for “by MTT assay”. Format: functional, cell-based. The method, boiled down:
as §1

The nature of data set [7]: Ratio of cisplatin IC50 to compound IC50 for human WHCO1 cells after 48 hrs by MTT assay.
For a further data set, the system named is NIH3T3. Briefly: Cytotoxicity against mouse NIH/3T3 cells after 96 hrs by MTT assay. Particulars: for pIC50: Mus musculus, NIH3T3, 96 h; for Activity: mouse, nih3t3, 96 h. Format: cell-based. The method, boiled down:
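NIH3T3 fibroblasts kept in DMEM with 10% heat-inactivated FCS plus penicillin/streptomycin/amphotericin at 37 °C, 9% CO2. Seeded at 1000 cells/well overnight, then exposed to 0, 10, 100, 1 000 and 10 000 nM or vehicle (0.02% v/v) for 96 h.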

Take `O=C1C=C(C(O)c2ccc3ccccc3c2)C(=O)c2ccccc21` (stereo not given): the “Ratio IC50” value in data set [1] worked out at 2. The pIC50 (usually the negative decadic logarithm of the IC50, by convention in mol/L) in data set [2] is 5.62. With `O=C1C=C([C@@H](O)c2ccccc2)C(=O)c2ccccc21`, the Activity result in the data set with WHCO1 [3] is “Dose-dependent effect”. This molecule also showed a pIC50 in data set [4] of 5.42. For the same molecule, in the data set with WHCO1 [5], the outcome was inactive. For the same molecule, the outcome with WHCO1 [6] was Active. Take `O=C1C=C(C(O)c2ccc(F)cc2)C(=O)c2ccccc21` (stereo not given): the figures for the pIC50 (in data set [4]; in the data set with NIH3T3) were 5.29 and 4.93, respectively. Also, in data set [7], the “Ratio IC50” value stood at 2. In data set [4], `O=C1C=C(C(O)c2ccc(Cl)cc2)C(=O)c2ccccc21` (stereo not given) gave a pIC50 of 5.52. Besides, in data set [7], the “Ratio IC50” value is given as 2. Moreover, the Activity result in the data set on NIH3T3 is recorded as “Non-toxic”. `CC1(C)OC2=C(CC1Br)C(=O)C(=O)c1ccccc12` (stereo not given) had a pIC50 in data set [4] of 5.74. The “Ratio IC50” value in data set [7] is 9. Turning to `O=C1C=C(Cc2ccccc2)C(=O)c2ccccc21`, in data set [4], the pIC50 is 4.67.

Turning to `O=C1C=C(C(O)CCc2ccccc2)C(=O)c2ccccc21` (stereo not given), the pIC50 in data set [4] is 5.32. In addition, the “Ratio IC50” value in data set [7] is 2.

`O=C1C=C(C(O)c2cccc(Cl)c2)C(=O)c2ccccc21` (stereo not given) gave a pIC50 in data set [4] of 5.14. In addition, in data set [7], the “Ratio IC50” value is on record as 2. For the same molecule, the Activity result in the data set on NIH3T3 is listed as “Non-toxic”. For `O=C1C=C(C(O)c2cccc(F)c2)C(=O)c2ccccc21` (stereo not given), the pIC50 is 5.26 in data set [4] and 4.09 in the data set with NIH3T3. The “Ratio IC50” value in data set [7] was 2. For `CC(C)=CC(O)C1=CC(=O)c2ccccc2C1=O` (stereo not given), in data set [4], the pIC50 was 5.28. With `CC(C)=CCC1=CC(=O)c2ccccc2C1=O` [DEOXYLAPACHOL], the pIC50 in data set [4] is 4.82. The same measure, in the same setting: for `O=C(C1=CC(=O)c2ccccc2C1=O)c1ccoc1` the value was 4.01; for `O=C(C1=CC(=O)c2ccccc2C1=O)c1ccc(Cl)cc1`, 4.14.

For the molecule `Cc1cc(Cl)ccc1C(O)C1=CC(=O)c2ccccc2C1=O` (stereo not given), the pIC50 in data set [4] was 5.47; in the data set with NIH3T3, 5.13. Further, the “Ratio IC50” value in data set [7] turned out to be 2.

`C=CC(O)C1=CC(=O)c2ccccc2C1=O` (stereo not given): the pIC50 in data set [4] is 5.37. Consider `CC1(C)OC2=C(CC1O)C(=O)C(=O)c1ccccc12` (stereo not given), for which, in data set [4], the pIC50 is 5.19. For the same molecule, the “Ratio IC50” value in data set [7] was determined as 2.

Molecule `O=C1C=C(c2ccccc2)C(=O)c2ccccc21` had a pIC50 in data set [4] of 4.93. The “Ratio IC50” value in data set [7] is 2. `CC1(C)CCC2=C(O1)C(=O)c1ccccc1C2=O` [ALPHA-LAPACHONE]: in data set [4], the pIC50 is 4.54.

As to `O=C(C1=CC(=O)c2ccccc2C1=O)c1ccc(F)cc1`, in data set [4], the pIC50 is 4.13.

As for `O=C1C=C(C(O)c2ccoc2)C(=O)c2ccccc21` (stereo not given), the pIC50 in data set [4] was 4.96. Also, in data set [7], the “Ratio IC50” value is on record as 2.

As to `O=C(C1=CC(=O)c2ccccc2C1=O)c1cccc(Cl)c1`, in data set [4], the pIC50 was 4.02.

Take `Cc1cc(Cl)ccc1C(=O)C1=CC(=O)c2ccccc2C1=O`: the pIC50 in data set [4] was 4.30. As for `CC(C)=CCC1=C(O)C(=O)c2ccccc2C1=O` [LAPACHOL], in data set [4], the pIC50 was 4.62.

As to `CC(O)C1=CC(=O)c2ccccc2C1=O` (stereo not given), in data set [4], the pIC50 was 5.19.

As for `CC1(C)CCC2=C(O1)c1ccccc1C(=O)C2=O` [LAPACHONE], the pIC50 in data set [4] is 5.80. The “Ratio IC50” value in data set [7] was determined as 10. On to `O=C1C=C(C(O)c2ccccc2)C(=O)c2ccccc21` (racemic), for which the Activity result is “Dose-dependent effect” with WHCO1 [3] and “Non-toxic” in the data set on NIH3T3. In addition, the pIC50 in data set [4] was 5.41. In addition, in the data set on WHCO1 [5], the outcome was inactive. The “Ratio IC50” value in data set [7] was determined as 11. The result in the data set on WHCO1 [6] was Active. As for `O=C1C=C([C@H](O)c2ccccc2)C(=O)c2ccccc21`, the Activity result in the data set on WHCO1 [3] was “Dose-dependent effect”. Besides, the pIC50 in data set [4] was 5.37. For the same molecule, the result with WHCO1 [5] was inactive. In the data set on WHCO1 [6], the outcome was Active. For `O=C(C1=CC(=O)c2ccccc2C1=O)c1cccc(F)c1`, in data set [4], the pIC50 was 4.02.

In data set [4], `O=C(C1=CC(=O)c2ccccc2C1=O)c1ccccc1` gave a pIC50 of 4.20. In data set [4], `O=C(CCc1ccccc1)C1=CC(=O)c2ccccc2C1=O` gave a pIC50 of 4.08. Consider `CC1(C)CC2=C(O1)c1ccccc1C(=O)C2=O` [NOR-BETA-LAPACHONE], for which the pIC50 in data set [4] is 5.62. The “Ratio IC50” value in data set [7] is recorded as 7.
